Test [1] has as its target T1, Serine/threonine-protein kinase PAK 4 (Homo sapiens, UniProt O96013). The experiment in a line: Inhibition of PAK4 (unknown origin) using substrate S2 after 60 mins by HTRF assay.
Target sequence in this assay (O96013 whole entry): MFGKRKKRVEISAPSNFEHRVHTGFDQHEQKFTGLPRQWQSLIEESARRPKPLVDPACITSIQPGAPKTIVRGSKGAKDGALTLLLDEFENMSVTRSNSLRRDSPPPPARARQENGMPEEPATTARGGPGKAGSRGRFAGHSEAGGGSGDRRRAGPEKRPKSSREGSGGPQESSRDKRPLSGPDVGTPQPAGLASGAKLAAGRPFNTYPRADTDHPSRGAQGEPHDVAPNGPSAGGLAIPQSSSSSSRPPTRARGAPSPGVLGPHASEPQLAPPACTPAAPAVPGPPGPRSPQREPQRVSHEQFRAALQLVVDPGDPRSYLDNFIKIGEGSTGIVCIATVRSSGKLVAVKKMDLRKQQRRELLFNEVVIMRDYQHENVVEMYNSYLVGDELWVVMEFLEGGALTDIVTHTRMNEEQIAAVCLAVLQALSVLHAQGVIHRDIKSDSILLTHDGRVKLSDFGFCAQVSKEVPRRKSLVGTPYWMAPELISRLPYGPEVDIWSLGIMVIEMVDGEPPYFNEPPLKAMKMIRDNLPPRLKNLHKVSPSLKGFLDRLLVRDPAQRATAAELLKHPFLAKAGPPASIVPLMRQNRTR
The subject of another test is MCF7. The experiment in a line: Growth inhibition of human MCF7 cells after 72 hrs by CCK8 assay. The class given is functional, cell-based. The following applies: MCF7, 72 h. The gist of the method:
(§1)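 Cells seeded in 96-well plates and exposed to various compound concentrations on the seeding day, cultured 72 h at 37 °C. Proliferation read by CCK-8.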

Test [2] deals with A549. The experiment in a line: Growth inhibition of human A549 cells after 72 hrs by CCK8 assay. The class given is functional, cell-based. The following applies: A549, 72 h. The gist of the method: as §1
Another test deals with HT-1080. The experiment in a line: Growth inhibition of human HT1080 cells after 72 hrs by CCK8 assay. The following applies: HT-1080, 72 h. The class given is functional, cell-based. The gist of the method: as §1
Background: Tetrazolium dyes change colour on reduction, which living cells bring about.

The subject of test [3] is A549. The experiment in a line: Cell cycle arrest in human A549 cells assessed as accumulation at G1 phase at 1 uM after 72 hrs by propidium iodide staining based flow cytometry (reference value: 44.99%). Type of test: functional. On the technique in general: A flow cytometer gives signals particle by particle.
Test [4] addresses T1, Serine/threonine-protein kinase PAK 4. The experiment in a line: Inhibition of PAK4 in human A549 cells assessed as reduction in LIMK1 phosphorylation after 72 hrs by Western blot analysis. The class given is cell-based. For orientation: Immunoblotting shows a protein as a band on a membrane.
Target sequence in this assay (O96013 whole entry, looked up): as the sequence (O96013 whole entry) above
In test [5] the test system is A549. The experiment in a line: Induction of apoptosis in human A549 cells assessed as live cells at 5 uM after 72 hrs by Annexin-V/7AAD staining based flow cytometry (reference value: 93.98%). The class given is functional.
For test [6], the system named is A549. The experiment in a line: Induction of apoptosis in human A549 cells assessed as early apoptotic cells at 5 uM after 72 hrs by Annexin-V/7AAD staining based flow cytometry (reference value: […]). Type of test: functional.
For test [7], the system named is A549. The experiment in a line: Cell cycle arrest in human A549 cells assessed as accumulation at G2 phase at 1 uM after 72 hrs by propidium iodide staining based flow cytometry (reference value: 17.62%). Type of test: functional.
Test [8] relates to A549. The experiment in a line: Induction of apoptosis in human A549 cells assessed as late apoptotic cells at 1 uM after 72 hrs by Annexin-V/7AAD staining based flow cytometry (reference value: 2.95%). Type of test: functional.
Test [9] relates to A549. The experiment in a line: Cell cycle arrest in human A549 cells assessed as accumulation at S phase at 1 uM after 72 hrs by propidium iodide staining based flow cytometry (reference value: 37.39%). Type of test: functional.
Test [10] has as its system A549. The experiment in a line: Cell cycle arrest in human A549 cells assessed as accumulation at G2 phase at 5 uM after 72 hrs by propidium iodide staining based flow cytometry (reference value: 17.62%). The class given is functional.
Test [11] deals with A549. The experiment in a line: Antimigratory activity against human A549 cells at 5 uM […] by crystal violet staining based transwell chamber assay. The class given is functional, cell-based.
Test [12] concerns A549. The experiment in a line: Anti-invasive activity against human A549 cells at 5 uM […] by crystal violet staining based matrigel invasion chamber assay. Type of test: functional, cell-based.
Test [13] has as its system A549. The experiment in a line: Cell cycle arrest in human A549 cells assessed as accumulation at G1 phase at 5 uM after 72 hrs by propidium iodide staining based flow cytometry (reference value: 44.99%). The class given is functional.
Test [14] relates to A549. The experiment in a line: Induction of apoptosis in human A549 cells assessed as late apoptotic cells at 5 uM after 72 hrs by Annexin-V/7AAD staining based flow cytometry (reference value: 2.95%). Type of test: functional.
For test [15], the system named is A549. The experiment in a line: Induction of apoptosis in human A549 cells assessed as necrotic cells at 5 uM after 72 hrs by Annexin-V/7AAD staining based flow cytometry (reference value: 0.65%). Type of test: functional.
The test system of test [16] is A549. The experiment in a line: Induction of apoptosis in human A549 cells after 72 hrs by Annexin-V/7AAD staining based flow cytometry. The class given is functional, cell-based.
Test [17] concerns the target T1, Serine/threonine-protein kinase PAK 4. The experiment in a line: Inhibition of PAK4 phosphorylation in human A549 cells after 2 hrs by Western blot analysis. The class given is cell-based. A digest of the protocol: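 A549 cells treated with indicated dose for 2 h, lysed in SDS sample buffer, resolved by 10% SDS-PAGE, transferred to nitrocellulose, probed for phospho-PAK4 and PAK4 (GAPDH loading control) with HRP-conjugated secondary antibodies, detected by enhanced chemiluminescence.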
Target sequence in this assay (O96013 whole entry, looked up): as the sequence (O96013 whole entry) above

Test [18] concerns A549. The experiment in a line: Cell cycle arrest in human A549 cells assessed as accumulation at S phase at 5 uM after 72 hrs by propidium iodide staining based flow cytometry (reference value: 37.39%). The class given is functional.
Test [19] relates to A549. The experiment in a line: Induction of apoptosis in human A549 cells assessed as live cells at 1 uM after 72 hrs by Annexin-V/7AAD staining based flow cytometry (reference value: 93.98%). The class given is functional.
The target in test [20] is T1, Serine/threonine-protein kinase PAK 4. The experiment in a line: Inhibition of PAK4 in human A549 cells assessed as reduction in cofilin phosphorylation after 72 hrs by Western blot analysis. The class given is cell-based.
Target sequence in this assay (O96013 whole entry, looked up): as the sequence (O96013 whole entry) above
Test [21] relates to A549. The experiment in a line: Induction of apoptosis in human A549 cells assessed as early apoptotic cells at 1 uM after 72 hrs by Annexin-V/7AAD staining based flow cytometry (reference value: […]). Type of test: functional.
The test system of test [22] is A549. The experiment in a line: Induction of apoptosis in human A549 cells assessed as necrotic cells at 1 uM after 72 hrs by Annexin-V/7AAD staining based flow cytometry (reference value: 0.65%). Type of test: functional.

SMILES strings stand for the structures. Activity calls are given as the source filed them. The calls are words filed in the database; no cut-off is given here. A value given as a limit tells only on which side of the number the result lay.

With `O=C1Nc2ccc(C(=O)N[C@H](CO)c3ccc(F)cc3)cc2/C1=C/c1ccc[nH]1`, the IC50 in test [1] (read-out: IC50) is 54 nM.

For the compound `O=C1Nc2ccc(C(=O)N[C@H](CO)c3ccccc3)cc2/C1=C/c1ccc[nH]1`, the IC50 is 6.56 µM in the test on MCF7; 22 nM in [1] (read-out: IC50); 21.9 nM in test [1] (read-out: pIC50 (converted)); 2370 nM in the test on A549 [2]; 0.98 µM in the test with HT-1080.

For the compound `O=C1Nc2ccc(C(=O)N[C@H](CO)c3ccccc3)cc2/C1=C/c1ccn[nH]1`, the IC50 in [1] (read-out: IC50) came to 379 nM.

Turning to `O=C1Nc2ccc(C(=O)N[C@H](CO)c3ccccc3)cc2/C1=C/c1cccs1`, in test [1] (read-out: IC50), the IC50 is 1290 nM.

As to `O=C1Nc2ccc(C(=O)NCCO)cc2/C1=C/c1ccc[nH]1`, the IC50 in [1] (read-out: IC50) stood at 1260 nM.

Consider `O=C1Nc2ccc(C(=O)N[C@H](CO)c3ccccc3Cl)cc2/C1=C/c1ccc[nH]1`, for which the IC50 in [1] (read-out: IC50) is 199 nM.

For the compound `O=C1Nc2ccc(C(=O)NCCCO)cc2/C1=C/c1ccc[nH]1`, the IC50 in test [1] (read-out: IC50) is 3150 nM.

In the case of `O=C1Nc2ccc(C(=O)N[C@@H](CO)c3ccccc3)cc2/C1=C/c1ccc[nH]1`, the IC50 in test [1] (read-out: IC50) came out at 3380 nM.

For `CC(C)[C@@H](CO)NC(=O)c1ccc2c(c1)/C(=C/c1ccc[nH]1)C(=O)N2`, the IC50 in test [1] (read-out: IC50) is 2350 nM.

With `O=C1Nc2ccc(C(=O)N[C@H](CO)Cc3ccccc3)cc2/C1=C/c1ccc[nH]1`, in [1] (read-out: IC50), the IC50 was determined as 304 nM.

As for `O=C1Nc2ccc(C(=O)N[C@H](CO)c3ccccc3)cc2/C1=C/c1cnc[nH]1`, the IC50 in the test with MCF7 came out at 10.8 µM; in the test with A549 [2], 3700 nM; with HT-1080, 7.9 µM.

Consider `O=C1Nc2ccc(C(=O)N[C@H](CCO)c3ccccc3)cc2/C1=C/c1ccc[nH]1`, for which the IC50 in test [1] (read-out: IC50) is 5010 nM.

Regarding `O=C1Nc2ccc(C(=O)N[C@H](CO)c3ccc(Cl)cc3)cc2/C1=C/c1ccc[nH]1`, the IC50 in test [1] (read-out: IC50) is 391 nM.

`Cn1cc(-c2cc3c(cc2C(=O)N[C@H](CO)c2ccccc2)/C(=C/c2ccc[nH]2)C(=O)N3)cn1`: the IC50 in [1] (read-out: IC50) was 1990 nM.

As to `CC(C)(C)[C@@H](CO)NC(=O)c1ccc2c(c1)/C(=C/c1ccc[nH]1)C(=O)N2`, the IC50 in test [1] (read-out: IC50) stood at 634 nM.

Take `O=C1Nc2cc(F)c(C(=O)N[C@H](CO)c3ccccc3)cc2/C1=C/c1ccc[nH]1`: the IC50 in [1] (read-out: IC50) is 718 nM.

Turning to `O=C1Nc2cc(Br)c(C(=O)N[C@H](CO)c3ccccc3)cc2/C1=C/c1ccc[nH]1`, in test [1] (read-out: IC50), the IC50 amounted to 1200 nM.

Consider `O=C1Nc2ccc(C(=O)N[C@H](CO)c3ccccc3)cc2/C1=C/c1ncc[nH]1`, for which, in [1] (read-out: IC50), the IC50 was found to be 281 nM.

`O=C1Nc2cc(Cl)c(C(=O)N[C@H](CO)c3ccccc3)cc2/C1=C/c1ccc[nH]1`: the IC50 in test [1] (read-out: IC50) is 1420 nM.

For `O=C1Nc2ccc(C(=O)N[C@H](CO)c3ccccc3)cc2C1=Cc1ccccn1`, the IC50 in [1] (read-out: IC50) is greater than 10000 nM.

As to `N#Cc1cc2c(cc1C(=O)N[C@H](CO)c1ccccc1)/C(=C/c1ccc[nH]1)C(=O)N2`, in [1] (read-out: IC50), the IC50 was 1540 nM.

With `Cn1nccc1-c1cc2c(cc1C(=O)N[C@H](CO)c1ccccc1)/C(=C/c1ccc[nH]1)C(=O)N2`, the IC50 in test [1] (read-out: IC50) amounted to 1450 nM.

Take `O=C1Nc2ccc(C(=O)N[C@H](CO)c3ccccc3)cc2/C1=C/c1ccco1` (stereo in doubt): the IC50 in test [1] (read-out: IC50) is 802 nM.

As to `Cc1cc(C)c(/C=C2\C(=O)Nc3ccc(C(=O)N[C@H](CO)c4ccccc4)cc32)[nH]1`, the Activity came out at 35.7% with A549 [3]; 26.23% in the test on A549 [5]; 32.18% with A549 [6]; 24.37% in the test on A549 [7]; 15.46% with A549 [8]; 39.92% with A549 [9]. For the same compound, the Activity in the test with A549 [10] was 33.75%; in the test with A549 [13], 27.78%; with A549 [14], 33.22%; with A549 [15] it was 8.36%; in the test on A549 [16], “Dose-dependent effect”; with A549 [18] it was 38.47%. The Activity in the test on A549 [19] was determined as 70.56%; with A549 [21] it was 8.44%; in the test with A549 [22], 5.14%. Moreover, the inhibition entry in [4], in test [17] and in [20] was “Dose-dependent effect” in each case. Also, the IC50 in the test on MCF7 is 2.11 µM; in [1] (read-out: IC50) it was 27 nM; in test [1] (read-out: pIC50 (converted)), 27.5 nM; in the test with A549 [2] it was 830 nM; with HT-1080, 6.77 µM. Further, the outcome with A549 [11] and in the test with A549 [12] was Active.

These data come from ChEMBL document CHEMBL4033682, “Discovery of indolin-2-one derivatives as potent PAK4 inhibitors: Structure-activity relationship analysis, biological evaluation and molecular docking study” (Bioorg Med Chem, 2017).
